Experimental data taken from ChEMBL document CHEMBL1250511, “Discovery of pyridazinopyridinones as potent and selective p38 mitogen-activated protein kinase inhibitors” (J Med Chem, 2010).

Columns and labels:
THP-1 = assay: Antiinflammatory activity in human THP1 cells assessed as inhibition of LPS-induced TNFalpha production after 3 hrs; type: functional, cell-based; details: THP-1, 3 h
Method in brief: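 THP-1 cells (1.5 × 10^6/mL in RPMI 1640, 10% heat-inactivated FBS, 30 μM βME) given 3-fold serial DMSO dilutions of compound, then LPS. Incubation 3 h at 37 °C, 5% CO2. Secreted TNFα measured in medium by MSD electrochemiluminescence. Results expressed as percent of control relative to DMSO (HI) and no-LPS (LO) wells.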

[1] = Antiinflammatory activity in human whole blood cells assessed as inhibition of TNF-alpha-induced IL8 production after 16 to 18 hrs; type: functional, cell-based
Method in brief: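 Heparinized blood from healthy, nonmedicated volunteers (final 50% in RPMI 1640/10% human AB serum) was preincubated 1 h at 37 °C, 5% CO2 with ten-point compound titrations. It was then stimulated with TNFα (final 1 nM) overnight (16-18 h). Plasma IL-8 was measured by MSD ECL sandwich immunoassay.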

[2] = biological target: Mitogen-activated protein kinase 14 (Homo sapiens, UniProt Q16539); assay: Inhibition of p38alpha MAP kinase
Sequence of Mitogen-activated protein kinase 14 (Q16539 whole entry): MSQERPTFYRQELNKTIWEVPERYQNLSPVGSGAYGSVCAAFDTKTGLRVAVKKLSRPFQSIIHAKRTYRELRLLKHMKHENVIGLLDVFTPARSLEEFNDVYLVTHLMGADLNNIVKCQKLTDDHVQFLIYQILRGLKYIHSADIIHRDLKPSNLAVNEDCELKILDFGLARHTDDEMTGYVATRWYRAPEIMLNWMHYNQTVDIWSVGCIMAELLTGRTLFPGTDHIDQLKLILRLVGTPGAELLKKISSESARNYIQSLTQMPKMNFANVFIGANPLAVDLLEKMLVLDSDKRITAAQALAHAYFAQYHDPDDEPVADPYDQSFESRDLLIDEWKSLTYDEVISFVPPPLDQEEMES

[3] = Half life in Sprague-Dawley rat at 2 mg/kg, iv; type: ADME, organism-based; set-up: dose 2 mg/kg, route intravenous; details: in vivo
Method in brief: (§1)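 Single iv dose of 2.0 mg/kg, formulated in DMSO.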

[4] = Volume of distribution at steady state in Sprague-Dawley rat at 2 mg/kg, iv; type: ADME, organism-based; set-up: dose 2 mg/kg, route intravenous; details: in vivo, read-out: Vdss; method in brief: as §1
[5] = AUC in Sprague-Dawley rat at 2 mg/kg, po; type: ADME, organism-based; set-up: dose 2 mg/kg, route oral; details: plasma
[6] = Oral bioavailability in Sprague-Dawley rat at 2 mg/kg; type: ADME, organism-based; details: in vivo
Rattus norvegicus [7] = organism: Rattus norvegicus; assay: Antiarthritic activity in Lewis rat assessed as reduction in collagen-induced paw swelling; type: functional
Method in brief: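 Arthritis induced by intradermal porcine type II collagen emulsified 1:1 in incomplete Freund's adjuvant. Animals were grouped at disease onset (10-12 days post-immunization) and dosed orally once daily for 7 days. Paw diameter was measured daily on days 0-7. Area under the paw-swelling curve gave percent inhibition versus vehicle.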

[8] = Clearance in Sprague-Dawley rat at 2 mg/kg, iv; type: ADME, organism-based; set-up: dose 2 mg/kg, route intravenous; details: in vivo; method in brief: as §1
Rattus norvegicus [9] = assay: Antiinflammatory activity in po dosed Lewis rat assessed as inhibition of LPS-induced TNFalpha production administered 1 hrs prior to LPS challenge after 90 mins

For `Cc1ccc(C(=O)O)cc1-c1cc2cnnc(-c3ccc(F)cc3F)c2n(C)c1=O`, which IC50 (THP-1) is on record?
The IC50 was over 2500 nM.

And the IC50 [1]?
Its IC50 is over 2500 nM.

And the IC50 [2]?
Its IC50 is over 1000 nM.

For `Cn1c(=O)c(Cc2ccc(F)cc2F)cc2cnnc(-c3ccc(F)cc3F)c21`, which IC50 (THP-1) is on record?
The IC50 was 49 nM.

And the IC50 [1]?
The IC50 was 213 nM.

And the IC50 [2]?
Its IC50 is 6.1 nM.

For `Cn1c(=O)c(Cc2ccc(F)cc2)cc2cnnc(-c3ccc(F)cc3F)c21`, which IC50 (THP-1) is on record?
Its IC50 is 197 nM.

What about the IC50 [1] of the same compound?
Its IC50 is 697 nM.

And the IC50 [2]?
The IC50 was 55.8 nM.

What does the source list for `Cn1c(=O)c(Oc2ccc(F)cc2F)cc2cnnc(-c3ccc(F)cc3F)c21`?
IC50 (THP-1): 107 nM; IC50 [1]: 70.5 nM

With `Cn1c(=O)c(Oc2ccc(F)cc2)cc2cnnc(-c3ccc(F)cc3F)c21` as the compound, how does the IC50 (THP-1) read?
Its IC50 is 235 nM.

And the IC50 [1]?
Its IC50 is 227 nM.

And the IC50 [2]?
The IC50 was 78 nM.

What does the source list for `CN(c1ccc(F)cc1)c1cc2cnnc(-c3ccc(F)cc3F)c2n(C)c1=O`?
IC50 (THP-1): 1140 nM; IC50 [1]: 1240 nM; IC50 [2]: 299 nM

Which IC50 (THP-1) does the source give for `Cn1c(=O)c(Nc2ccc(F)cc2)cc2cnnc(-c3ccc(F)cc3F)c21` here?
The IC50 was 13.7 nM.

And the IC50 [1]?
Its IC50 is 61.9 nM.

For `Cn1c(=O)c(Nc2ccc(F)cc2F)cc2cnnc(-c3ccc(F)cc3F)c21`, which IC50 (THP-1) is on record?
Its IC50 is 4.5 nM.

What about the IC50 [1] of the same compound?
Its IC50 is 11.7 nM.

What about the IC50 [2] of the same compound?
The IC50 was 0.9 nM.

For `Cn1c(=O)c(Nc2ccc(F)cn2)cc2cnnc(-c3ccc(F)cc3F)c21`, which IC50 (THP-1) is on record?
Its IC50 is over 2500 nM.

And the IC50 [1]?
The IC50 was over 2500 nM.

What does the source list for `Cn1c(=O)c(Nc2ncc(F)cc2F)cc2cnnc(-c3ccc(F)cc3F)c21`?
IC50 (THP-1): 982 nM; IC50 [1]: > 2500 nM

Which IC50 (THP-1) does the source give for `Cc1cnc(C(=O)NC2CC2)cc1-c1cc2cnnc(-c3ccc(F)cc3F)c2n(C)c1=O` here?
Its IC50 is 80.5 nM.

And the IC50 [1]?
Its IC50 is 63.3 nM.

And the IC50 [2]?
The IC50 was 14.5 nM.

With `Cn1c(=O)c(-c2cc(C(=O)NC3CC3)ccc2Cl)cc2cnnc(-c3ccc(F)cc3F)c21` as the compound, how does the IC50 (THP-1) read?
The IC50 was 6.3 nM.

And the IC50 [1]?
The IC50 was 8.3 nM.

And the IC50 [2]?
The IC50 was 2.6 nM.

With `Cc1c(F)cc(C(=O)NC2CC2)cc1-c1cc2cnnc(-c3ccc(F)cc3F)c2n(C)c1=O` as the compound, how does the half-life [3] read?
Its half-life is 4.66 h.

What about the IC50 (THP-1) of the same compound?
The IC50 was 1.1 nM.

What about the Vd [4] of the same compound?
Its Vd is 1.19 L/kg.

And the AUC [5]?
Its AUC is 6740 ng·h/mL.

And the IC50 [1]?
The IC50 was 1.6 nM.

And the bioavailability [6]?
The bioavailability was 55%.

And the IC50 [2]?
Its IC50 is 1.4 nM.

With `Cc1ccc(C(=O)NC2(C)CC2)cc1-c1cc2cnnc(-c3ccc(F)cc3F)c2n(C)c1=O` as the compound, how does the IC50 (THP-1) read?
The IC50 was 14.5 nM.

What about the IC50 [1] of the same compound?
Its IC50 is 27.4 nM.

What about the IC50 [2] of the same compound?
The IC50 was 3.1 nM.

For `Cc1ccc(C(=O)NC2CC2)cc1-c1cc2cnnc(-c3ccc(F)cc3F)c2n(C)c1=O`, which ED50 (Rattus norvegicus [7]) is on record?
Its ED50 is 0.03 mg/kg.

What about the half-life [3] of the same compound?
The half-life was 3.06 h.

What about the IC50 (THP-1) of the same compound?
The IC50 was 2.1 nM.

And the Vd [4]?
Its Vd is 1.04 L/kg.

And the clearance [8]?
The clearance was 3.83 mL/min/kg.

What about the AUC [5] of the same compound?
Its AUC is 7630 ng·h/mL.

And the IC50 [1]?
Its IC50 is 1.8 nM.

What about the bioavailability [6] of the same compound?
Its bioavailability is 86%.

And the ED50 (Rattus norvegicus [9])?
The ED50 was 0.06 mg/kg.

What about the IC50 [2] of the same compound?
The IC50 was 2.7 nM.

For `CNC(=O)c1ccc(C)c(-c2cc3cnnc(-c4ccc(F)cc4F)c3n(C)c2=O)c1`, which IC50 (THP-1) is on record?
The IC50 was 24.3 nM.

What about the IC50 [1] of the same compound?
Its IC50 is 30 nM.

For `Cc1ccc(C(N)=O)cc1-c1cc2cnnc(-c3ccc(F)cc3F)c2n(C)c1=O`, which IC50 (THP-1) is on record?
The IC50 was 19.3 nM.

And the IC50 [1]?
The IC50 was 21.3 nM.

And the IC50 [2]?
Its IC50 is 2.7 nM.
